Laboratory results reported in ChEMBL document CHEMBL4373749, “Design and Catalyzed Activation of Tak-242 Prodrugs for Localized Inhibition of TLR4-Induced Inflammation” (ACS Med Chem Lett, 2020).

Columns and labels:
[1] = Stability of compound in phosphate buffered saline containing 5% DMSO assessed as compound remaining at 0.01 mg/ml at pH 7.4 measured after 1 day by HPLC analysis; type: physicochemical; details: read-out: Stability
Outline: (§1)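 Incubation at 37 °C in phosphate buffered saline, pH 7.4, containing 5% DMSO. Aqueous stability was followed over time.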

[2] = Stability of compound in phosphate buffered saline containing 5% DMSO at 0.01 mg/ml at pH 7.4 by HPLC analysis; type: physicochemical; details: buffer; outline: as §1
[3] = target: T1, Oxygen-insensitive NAD(P)H nitroreductase (Escherichia coli K-12, UniProt P38489); assay: Prodrug conversion in PBS containing 5% DMSO assessed as Escherichia coli nitroreductase-mediated activation by measuring reduced amine intermediate metabolite formation at 0.01 mg/ml at pH 7.4 in presence of […] by HPLC analysis; type: ADME; details: isolated protein
T1 sequence (P38489 whole entry): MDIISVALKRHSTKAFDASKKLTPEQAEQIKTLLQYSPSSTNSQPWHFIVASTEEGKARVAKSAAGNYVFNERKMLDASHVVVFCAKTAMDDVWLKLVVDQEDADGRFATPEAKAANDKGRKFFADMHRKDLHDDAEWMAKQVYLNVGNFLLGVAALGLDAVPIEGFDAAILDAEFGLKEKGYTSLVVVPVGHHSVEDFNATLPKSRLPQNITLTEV
Outline: (§2)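 Nitroreductase from E. coli (2 units/mL) with NADPH (1 mg/mL) in PBS, pH 7.4, containing 5% DMSO. The reaction was monitored by HPLC.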

[4] = target: T1, Oxygen-insensitive NAD(P)H nitroreductase; assay: Prodrug conversion in PBS containing 5% DMSO assessed as Escherichia coli nitroreductase-mediated activation by measuring release of ethyl (6R)-6-[(2-chloro-4-fluorophenyl)sulfamoyl]cyclohexene-1-carboxylate parent drug at 0.01 mg/ml at pH 7.4 in presence of […] by HPLC analysis; details: isolated protein; outline: as §2
[5] = target: T1, Oxygen-insensitive NAD(P)H nitroreductase; assay: Prodrug conversion in PBS containing 5% DMSO assessed as Escherichia coli nitroreductase-mediated activation by measuring increased consumption of prodrug at 0.01 mg/ml at pH 7.4 in presence of […] by HPLC analysis; details: isolated protein; outline: as §2
[6] = target: T2, Toll-like receptor 4 (Homo sapiens, UniProt O00206); assay: Inhibition of human TLR4 expressed in HEK-Blue cells assessed as decrease in LPS-induced TLR4 response incubated for 1 hr followed by LPS stimulation and further incubated for 22 hrs by cell based reporter assay
[7] = target: T2, Toll-like receptor 4; assay: Inhibition of human TLR4 expressed in HEK-Blue cells assessed as decrease in LPS-induced TLR4 response at 15 uM incubated for 1 hr followed by LPS stimulation and further incubated for 22 hrs by cell based reporter assay
Outline: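 HEK TLR4 reporter cells exposed to compound across a concentration range, then stimulated with LPS. Read-out is optical density at 650 nm. Complete suppression was defined as the OD650 of cells given racemic reference inhibitor at 15 μM. IC50 values were derived from the concentration-response data.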

T2 sequence (O00206 whole entry): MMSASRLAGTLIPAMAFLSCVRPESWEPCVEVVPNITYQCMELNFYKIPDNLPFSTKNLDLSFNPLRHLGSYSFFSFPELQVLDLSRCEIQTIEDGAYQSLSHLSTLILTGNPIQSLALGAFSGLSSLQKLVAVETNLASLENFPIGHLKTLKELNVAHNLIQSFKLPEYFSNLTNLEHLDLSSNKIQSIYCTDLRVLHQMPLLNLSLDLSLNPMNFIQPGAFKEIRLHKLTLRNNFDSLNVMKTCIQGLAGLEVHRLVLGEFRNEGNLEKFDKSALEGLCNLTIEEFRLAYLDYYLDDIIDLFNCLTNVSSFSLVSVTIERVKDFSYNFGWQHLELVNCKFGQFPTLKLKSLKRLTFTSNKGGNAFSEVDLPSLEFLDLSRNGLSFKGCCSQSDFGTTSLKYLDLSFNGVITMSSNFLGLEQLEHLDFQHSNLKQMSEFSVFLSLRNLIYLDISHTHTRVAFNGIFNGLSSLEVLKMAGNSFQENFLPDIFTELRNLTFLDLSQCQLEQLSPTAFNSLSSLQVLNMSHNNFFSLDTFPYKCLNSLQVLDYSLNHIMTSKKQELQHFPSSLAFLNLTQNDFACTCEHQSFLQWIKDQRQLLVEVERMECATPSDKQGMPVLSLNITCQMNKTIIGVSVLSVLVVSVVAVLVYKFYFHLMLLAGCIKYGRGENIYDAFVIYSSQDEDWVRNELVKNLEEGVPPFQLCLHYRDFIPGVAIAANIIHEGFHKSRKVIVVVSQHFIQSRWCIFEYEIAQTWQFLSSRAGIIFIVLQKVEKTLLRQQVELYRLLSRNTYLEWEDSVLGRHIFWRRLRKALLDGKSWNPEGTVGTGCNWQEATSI

SMILES	remaining at 24 h, 0.01 mg/ml [1]	Stability [2]	Drug metabolism [3]	Drug metabolism [4]	Drug metabolism [5]	IC50 [6]	inhibition [7]
C#CCOC(=O)N(c1ccc(F)cc1Cl)S(=O)(=O)C1CCCC=C1C(=O)OCC (racemic)	25%	Unstable	–	–	–	–	–
CCOC(=O)C1=CCCCC1S(=O)(=O)N(Cc1ccc([N+](=O)[O-])cc1)c1ccc(F)cc1Cl (racemic)	–	Stable	Metabolite_Detected	Metabolite_Detected	Metabolite_Detected	–	–
CCOC(=O)C1=CCCCC1S(=O)(=O)N(C(=O)OCc1ccc([N+](=O)[O-])cc1)c1ccc(F)cc1Cl (racemic)	85%	Unstable	Metabolite_Notdetected	Metabolite_Detected	Metabolite_Detected	–	–

The next lines start with the values.

remaining at 24 h, 0.01 mg/ml [1]	Stability [2]	Drug metabolism [3]	Drug metabolism [4]	Drug metabolism [5]	IC50 [6]	inhibition [7]	SMILES
–	–	–	–	–	40 nM	100%	CCOC(=O)C1=CCCCC1S(=O)(=O)Nc1ccc(F)cc1Cl (racemic)
–	Stable	–	–	–	–	–	C#CCN(c1ccc(F)cc1Cl)S(=O)(=O)C1CCCC=C1C(=O)OCC (racemic)
